Experimental data published in ChEMBL document CHEMBL3351972, “Indole-3-ethylsulfamoylphenylacrylamides: potent histone deacetylase inhibitors with anti-inflammatory activity” (Eur J Med Chem, 2014).
The source made the active and inactive calls. No cut-off for these calls is given here.

Key:
RAW264.7 [1] = assay: Anti-inflammatory activity in LPS-stimulated mouse RAW264.7 cells assessed as suppression of COX2 protein expression at 0.01 to 1 uM pre-incubated for 30 mins before LPS stimulation for 24 hrs by Western blotting method; format: functional, cell-based
Summary of the method: (§1)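 RAW 264.7 cells (1 × 10⁶/well) were pretreated with compound at 0.01–1 for 30 min, then stimulated with LPS (25 ng/mL) for 24 h. Whole-cell extracts were cleared at 17,000 g for 30 min at 4 °C, and protein was measured by Bradford. Blots were blocked in 5% milk/TBST, probed with primary antibody overnight at 4 °C, then HRP secondary (1:1000) 1 h RT. Data are mean ± SEM of three replicates, compared with the LPS-only group.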

RAW264.7 [2] = assay: Toxicity against mouse RAW264.7 cells assessed as reduction in cell viability at 0.01 to 1 uM incubated for 24 hrs by MTT assay; format: cell-based; conditions: raw264.7, 24 h
Summary of the method: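 Macrophages were exposed to compound at 0.01–1 for 24 h. Viability was then assessed by MTT assay.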

RAW264.7 [3] = assay: Anti-inflammatory activity in LPS-stimulated mouse RAW264.7 cells assessed as suppression of IL6 production pre-incubated for 1 hr before LPS stimulation for 24 hrs by ELISA method; format: functional, cell-based
Summary of the method: (§2)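 IL-6 and TNF-α were measured by ELISA. RAW 264.7 cells (1 × 10⁶) were plated and pretreated with or without compound for 1 h, then stimulated with LPS (25 ng/mL) for 24 h at 37 °C.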

[4] = biological target: Transcription factor p65 (Mus musculus) (UniProt Q04207); assay: Inhibition of p65 phosphorylation in LPS-stimulated mouse RAW264.7 cells at 0.01 to 1 uM pre-incubated for 30 mins before LPS stimulation for 24 hrs by Western blotting method; format: cell-based; summary of the method: as §1
Chain of Transcription factor p65 (Mus musculus) (Q04207 whole entry): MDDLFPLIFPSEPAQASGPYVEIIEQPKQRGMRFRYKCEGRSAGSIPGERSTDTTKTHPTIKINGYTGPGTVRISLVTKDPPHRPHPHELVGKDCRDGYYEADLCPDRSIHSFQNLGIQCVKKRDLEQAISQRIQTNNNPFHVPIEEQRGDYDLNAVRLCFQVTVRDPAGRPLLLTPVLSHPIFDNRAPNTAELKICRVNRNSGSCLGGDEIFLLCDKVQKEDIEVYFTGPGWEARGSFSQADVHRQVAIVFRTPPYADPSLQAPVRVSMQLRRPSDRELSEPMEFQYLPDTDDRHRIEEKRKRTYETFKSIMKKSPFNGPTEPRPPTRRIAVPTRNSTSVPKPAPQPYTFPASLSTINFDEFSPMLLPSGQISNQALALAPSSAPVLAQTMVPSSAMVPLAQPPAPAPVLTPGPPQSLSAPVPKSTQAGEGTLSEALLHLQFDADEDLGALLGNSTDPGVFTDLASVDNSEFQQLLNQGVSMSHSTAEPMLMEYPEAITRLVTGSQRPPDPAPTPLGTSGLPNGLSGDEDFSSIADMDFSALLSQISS

[5] = Retention time of the compound by HPLC method; format: physicochemical
RAW264.7 [6] = assay: Inhibition of HDAC in mouse RAW264.7 cells assessed as increase in histone H3 acetylation at > 0.1 uM incubated for 24 hrs by Western blotting method
RAW264.7 [7] = assay: Anti-inflammatory activity in LPS-stimulated mouse RAW264.7 cells assessed as suppression of iNOS protein expression at 0.01 to 1 uM pre-incubated for 30 mins before LPS stimulation for 24 hrs by Western blotting method; format: functional, cell-based; summary of the method: as §1
Rattus norvegicus [8] = assay: Anti-inflammatory activity in Wistar rat model of carrageenan-induced edema assessed as reduction in right hind paw thickness at 20 mg/kg, po dosed 1 hour before carrageenan injection measured 3 hrs post carrageenan challenge by digital plethysmometry; format: functional, organism-based; design: dose 20 mg/kg
Summary of the method: (§3)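 Male Wistar rats (7 weeks) were randomised into eight groups. They were dosed orally 1 h before carrageenan: vehicle (1% carboxymethyl cellulose + 0.5% Tween 80), test suspensions at 20 mg/kg, or indomethacin as positive control at 1 mg/kg. Carrageenan (0.5% w/v in saline) was injected intradermally into the base of the right hind paw. Paw change was read at 3 h by digital caliper and plethysmometer.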

RAW264.7 [9] = assay: Anti-inflammatory activity in LPS-stimulated mouse RAW264.7 cells assessed as suppression of PGE2 production pre-incubated for 1 hr before LPS stimulation for 24 hrs by enzyme immunoassay method; format: functional, cell-based
Summary of the method: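 RAW 264.7 cells (1 × 10⁶) were treated with or without compound for 1 h, then stimulated with LPS (25 ng/mL) for 24 h at 37 °C. PGE₂ in culture supernatants was measured by EIA kit.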

Histone deacetylase = assay: Inhibition of HDAC in human HeLa cells nuclear extracts incubated for 30 mins by fluorescent assay; format: cell-free
RAW264.7 [10] = assay: Anti-inflammatory activity in LPS-stimulated mouse RAW264.7 cells assessed as suppression of nitric oxide production pre-incubated for 1 hr before LPS stimulation for 24 hrs by Griess reagent based assay; format: functional, cell-based
Summary of the method: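 Nitrite concentration was quantified against a standard dilution series of sodium nitrite.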

RAW264.7 [11] = assay: Anti-inflammatory activity in LPS-stimulated mouse RAW264.7 cells assessed as suppression of TNFalpha production pre-incubated for 1 hr before LPS stimulation for 24 hrs by ELISA method; format: functional, cell-based; summary of the method: as §2
Rattus norvegicus [12] = assay: Anti-inflammatory activity in Wistar rat model of carrageenan-induced edema assessed as reduction in right hind paw thickness at 1 mg/kg, po dosed 1 hour before carrageenan injection measured 3 hrs post carrageenan challenge by digital plethysmometry; format: functional, organism-based; design: dose 1 mg/kg; summary of the method: as §3

SMILES	inhibition (RAW264.7 [1])	Activity (RAW264.7 [2])	IC50 (RAW264.7 [3]) [nM]	inhibition [4]	Retention_time [5] [min]	inhibition (RAW264.7 [6])	inhibition (RAW264.7 [7])	inhibition (Rattus norvegicus [8])	IC50 (RAW264.7 [9]) [nM]	IC50 (Histone deacetylase) [nM]	IC50 (RAW264.7 [10]) [nM]	IC50 (RAW264.7 [11]) [nM]	inhibition (Rattus norvegicus [12])
Cc1c(CCNS(=O)(=O)c2ccc(/C=C/C(=O)NO)cc2)c2ccccc2n1C	Active	Non-toxic	14	Dose-dependent effect	25.96	Active	Active	Active	150	3.3	300	800	–
CCN(CC)CCn1c(C)c(CCNS(=O)(=O)c2ccc(/C=C/C(=O)NO)cc2)c2ccccc21	–	–	0.14	–	16.67	–	–	–	3100	7.3	3100	1500	–
Cc1[nH]c2ccccc2c1CCNS(=O)(=O)c1cccc(/C=C/C(=O)NO)c1	Active	Non-toxic	13	Dose-dependent effect	23.3	Active	Active	Active	320	7.9	360	1500	–
COc1ccc2c(c1)c(CC(=O)O)c(C)n2C(=O)c1ccc(Cl)cc1	–	–	–	–	–	–	–	–	–	–	–	–	Active
O=C(/C=C/c1ccc(S(=O)(=O)NCCc2c[nH]c3ccccc23)cc1)NO	–	–	0.014	–	22.17	–	–	–	2200	6.6	740	1200	–
Cn1cc(CCNS(=O)(=O)c2ccc(/C=C/C(=O)NO)cc2)c2ccccc21	–	–	32	–	24.21	–	–	–	1500	5.7	290	620	–
CCN(CCc1c(C)[nH]c2ccccc12)S(=O)(=O)c1ccc(/C=C/C(=O)NO)cc1	–	–	5.9	–	27.17	–	–	–	2900	29.6	1200	> 10000	–
O=C(/C=C/c1ccc(S(=O)(=O)N2CCc3c([nH]c4ccccc34)C2)cc1)NO	–	–	31	–	25.18	–	–	–	7200	43.9	3700	> 10000	–
Cc1[nH]c2ccccc2c1CCN(C)S(=O)(=O)c1ccc(/C=C/C(=O)NO)cc1	–	–	5.5	–	25.51	–	–	–	2900	47.4	1000	> 10000	–
Cc1[nH]c2ccccc2c1CCNS(=O)(=O)c1ccc(/C=C/C(=O)NO)cc1	Active	Non-toxic	20	Dose-dependent effect	23.3	Active	Active	Active	330	2.8	740	480	–
Cc1[nH]c2ccccc2c1CCNS(=O)(=O)c1ccc(C(=O)NO)cc1	–	–	23.9	–	21.88	–	–	–	> 10000	771.8	> 10000	> 10000	–
O=C(/C=C/c1cccc(S(=O)(=O)Nc2ccccc2)c1)NO [BELINOSTAT]	–	–	0.059	–	–	–	–	–	8280	–	2200	4700	–
Cc1[nH]c2ccccc2c1CCN(C(C)C)S(=O)(=O)c1ccc(/C=C/C(=O)NO)cc1	–	–	4.5	–	28.67	–	–	–	7400	9.2	1600	> 10000	–
CCn1c(C)c(CCNS(=O)(=O)c2ccc(/C=C/C(=O)NO)cc2)c2ccccc21	Active	Non-toxic	21	Dose-dependent effect	27.93	Active	Active	Active	270	3.4	260	730	–
